Results published in ChEMBL document CHEMBL1269004, “Synthesis of a 6-methyl-7-deaza analogue of adenosine that potently inhibits replication of polio and dengue viruses” (J Med Chem, 2010).
The source made the active and inactive calls. The rule behind the calls is not given here.

How the values were obtained:
dengue virus type 2 [1] = assay: Antiviral activity against Dengue virus type 2 in BHK-21 cells assessed as inhibition of viral replication after 24 hrs by luciferase assay; format: functional, organism-based; conditions: BHK-21, 24 h
Method in brief: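 BHK-21 cells stably carrying a luciferase DENV2 replicon, grown in DMEM/F-12 with 10% FBS. Seeded 24 h ahead, then exposed for 24 h to a nucleoside concentration series in media with 1% DMSO. Cells PBS-washed and lysed; luciferase luminescence read on the lysate.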

[2] = Cytotoxicity against human HeLaS3 cells at 100 uM after 24 hrs by celltiter-glo assay; format: cell-based; conditions: HeLa S3, 24 h
Method in brief: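 HeLa S3 cells (4 × 10^3/well) treated 24 h at 37 °C in 0.1% DMSO. Viability measured as ATP luminescence (CellTiter-Glo) after PBS wash, read after 10 min at 22 °C, and reported as % viable cells.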

Enterovirus C [3] = assay: Antiviral activity against Poliovirus infected in human HeLaS3 cells assessed as inhibition of viral replication treated 1 hr before infection measured after 2 days; format: functional, organism-based; conditions: HeLa S3
Method in brief: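 HeLa S3 cells (1 × 10^5, plated 1 day prior) pretreated 1 h at 37 °C with nucleoside in 0.1% DMSO media, then infected with 1 × 10^6 PFU PV in PBS for 15 min at room temperature. Refed with nucleoside-containing media and infected 6 h at 37 °C. Cell-associated virus released by 3 freeze-thaw cycles and titered by plaque assay on HeLa S3 under 1% agarose for 2 days, with crystal violet stain. IC50 from a four-parameter fit.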

[4] = Cytotoxicity against human HeLaS3 cells after 7 hrs by celltiter-glo assay; format: cell-based; conditions: HeLa S3, 7 h
Method in brief: (§1)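 HeLa S3 cells (4 × 10^3/well, plated 24 h before) exposed to a nucleoside concentration series at 37 °C, final 0.1% DMSO, for 7, 24 or 48 h. Cells PBS-washed; viability read as ATP-dependent luminescence (CellTiter-Glo) after 10 min at 22 °C. IC50 from a four-parameter fit of luminescence vs concentration.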

dengue virus type 2 [5] = assay: Antiviral activity against Dengue virus type 2 in Vero cells assessed as inhibition of viral replication after 6 days using neutral red dye by plaque assay; format: functional, organism-based; conditions: 144 h
Method in brief: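 Cells infected with DENV2, then treated for 24 h at 37 °C with a concentration series in 1% DMSO media. Supernatant overlaid with 0.9% low-melting agarose in EMEM/0.5% FBS for 6 days at 37 °C, then a second agarose layer with 0.015% neutral red added overnight. Plaques counted as PFU/ml; IC50 from a four-parameter fit of titer vs concentration.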

[6] = Cytotoxicity against human HeLaS3 cells after 48 hrs by celltiter-glo assay; format: cell-based; conditions: HeLa S3, 48 h; method in brief: as §1
dengue virus type 2 [7] = assay: Antiviral activity against Dengue virus type 2 in Vero cells assessed as inhibition of viral RNA replication […] by RT-PCR analysis; format: functional, organism-based
[8] = Cytotoxicity against human HeLaS3 cells after 24 hrs by celltiter-glo assay; format: cell-based; conditions: HeLa S3, 24 h; method in brief: as §1
Enterovirus C [9] = assay: Activity at Poliovirus RNA-dependent RNA polymerase assessed as incorporation into opposite adenine and guanine of viral RNA by denaturing PAGE analysis
Method in brief: (§2)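 Pre-assembled PV 3Dpol–sym/sub primer/template (32P end-labelled) complex formed for 3 min at 30 °C. Reaction at 30 °C in 50 mM HEPES pH 7.5 with 10 mM 2-mercaptoethanol, 5 mM MgCl2, 1 µM 3Dpol, 0.5 µM duplex RNA and 0.5 mM NTP, started by adding nucleotide. Stopped at 1, 5 or 10 min, run on denaturing PAGE, phosphorimaged, and expressed as % incorporation relative to the natural NTP.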

[10] = Binding affinity to Poliovirus RNA-dependent RNA polymerase; set-up: species or system Enterovirus C; conditions: read-out: Kd(app)
Enterovirus C [11] = assay: Activity at Poliovirus RNA-dependent RNA polymerase assessed as incorporation into opposite uracil and cytosine of viral RNA by denaturing PAGE analysis; method in brief: as §2
Enterovirus C [12] = assay: Activity at Poliovirus RNA-dependent RNA polymerase assessed as incorporation into opposite cytosine of viral RNA after 30 mins by denaturing PAGE analysis

| Compound | IC50 (dengue virus type 2 [1]) | IC50 (Enterovirus C [3]) | IC50 [4] | IC50 [6] | IC50 [8] | Kd [10] | other results |
| --- | --- | --- | --- | --- | --- | --- | --- |
| Cc1ncnc2c1ccn2[C@@H]1O[C@H](CO)[C@@H](O)[C@H]1O | 0.877 µM | 0.011 µM | > 100 µM | 0.224 µM | – | – | IC50 [2]: 0.986 µM; IC50 (dengue virus type 2 [5]): 0.062 µM; IC50 (dengue virus type 2 [7]): 0.039 µM |
| Cc1nccc2c1ncn2[C@@H]1O[C@H](CO)[C@@H](O)[C@H]1O | > 10 µM | > 10 µM | > 100 µM | > 100 µM | > 100 µM | – | – |
| COC[C@H]1O[C@@H](n2ccc3c(C)ncnc32)[C@H](O)[C@@H]1O | > 10 µM | > 10 µM | > 100 µM | > 100 µM | > 100 µM | – | – |
| Cc1ncnc2c1ncn2[C@@H]1O[C@H](COP(=O)(O)OP(=O)(O)OP(=O)(O)O)[C@@H](O)[C@H]1O | – | – | – | – | – | 170 µM | Activity (Enterovirus C [9]): inactive; Activity (Enterovirus C [11]): Active; Activity (Enterovirus C [12]): 40% |
| Nc1ncnc2c1ncn2[C@@H]1O[C@H](COP(=O)(O)OP(=O)(O)OP(=O)(O)O)[C@@H](O)[C@H]1O [ADENOSINE TRIPHOSPHATE] | – | – | – | – | – | 134 µM | – |
| Cc1ncnc2c1ncn2[C@@H]1O[C@H](CO)[C@@H](O)[C@H]1O | 5.46 µM | 1.01 µM | 17.7 µM | 2.2 µM | 6.68 µM | – | – |
| Cc1ncnc2c1ccn2[C@@H]1O[C@H](COP(=O)(O)OP(=O)(O)OP(=O)(O)O)[C@@H](O)[C@H]1O | – | – | – | – | – | 120 µM | Activity (Enterovirus C [9]): inactive; Activity (Enterovirus C [11]): Active; Activity (Enterovirus C [12]): 60% |
| NC(=O)c1ncn([C@@H]2O[C@H](COP(=O)(O)OP(=O)(O)OP(=O)(O)O)[C@@H](O)[C@H]2O)n1 [RTP] | – | – | – | – | – | 496 µM | – |
| Cc1ccnc2c1ncn2[C@@H]1O[C@H](CO)[C@@H](O)[C@H]1O | > 10 µM | > 10 µM | > 100 µM | > 10 µM | > 100 µM | – | – |
| Nc1ncnc2c1ccn2[C@@H]1O[C@H](CO)[C@@H](O)[C@H]1O [TUBERCIDIN] | – | 0.03 µM | 1.44 µM | 0.4 µM | 0.819 µM | – | – |
